Measured values reported in ChEMBL document CHEMBL1143579, “Synthesis and pharmacology of N1-substituted piperazine-2,3-dicarboxylic acid derivatives acting as NMDA receptor antagonists” (J Med Chem, 2005).

Key:
[1] = biological target: Glutamate NMDA receptor; Grin1/Grin2b (Rattus norvegicus, UniProt P35439+Q00960); experiment: Inhibitory constant against (S)-glutamate and glycine evoked currents mediated by N-methyl-D-aspartate glutamate receptor NR1a/NR2B expressed in Xenopus oocytes; type: cell-based, Oocyte
Sequence of Glutamate NMDA receptor; Grin1/Grin2b (Q00960 whole entry, other chains not shown): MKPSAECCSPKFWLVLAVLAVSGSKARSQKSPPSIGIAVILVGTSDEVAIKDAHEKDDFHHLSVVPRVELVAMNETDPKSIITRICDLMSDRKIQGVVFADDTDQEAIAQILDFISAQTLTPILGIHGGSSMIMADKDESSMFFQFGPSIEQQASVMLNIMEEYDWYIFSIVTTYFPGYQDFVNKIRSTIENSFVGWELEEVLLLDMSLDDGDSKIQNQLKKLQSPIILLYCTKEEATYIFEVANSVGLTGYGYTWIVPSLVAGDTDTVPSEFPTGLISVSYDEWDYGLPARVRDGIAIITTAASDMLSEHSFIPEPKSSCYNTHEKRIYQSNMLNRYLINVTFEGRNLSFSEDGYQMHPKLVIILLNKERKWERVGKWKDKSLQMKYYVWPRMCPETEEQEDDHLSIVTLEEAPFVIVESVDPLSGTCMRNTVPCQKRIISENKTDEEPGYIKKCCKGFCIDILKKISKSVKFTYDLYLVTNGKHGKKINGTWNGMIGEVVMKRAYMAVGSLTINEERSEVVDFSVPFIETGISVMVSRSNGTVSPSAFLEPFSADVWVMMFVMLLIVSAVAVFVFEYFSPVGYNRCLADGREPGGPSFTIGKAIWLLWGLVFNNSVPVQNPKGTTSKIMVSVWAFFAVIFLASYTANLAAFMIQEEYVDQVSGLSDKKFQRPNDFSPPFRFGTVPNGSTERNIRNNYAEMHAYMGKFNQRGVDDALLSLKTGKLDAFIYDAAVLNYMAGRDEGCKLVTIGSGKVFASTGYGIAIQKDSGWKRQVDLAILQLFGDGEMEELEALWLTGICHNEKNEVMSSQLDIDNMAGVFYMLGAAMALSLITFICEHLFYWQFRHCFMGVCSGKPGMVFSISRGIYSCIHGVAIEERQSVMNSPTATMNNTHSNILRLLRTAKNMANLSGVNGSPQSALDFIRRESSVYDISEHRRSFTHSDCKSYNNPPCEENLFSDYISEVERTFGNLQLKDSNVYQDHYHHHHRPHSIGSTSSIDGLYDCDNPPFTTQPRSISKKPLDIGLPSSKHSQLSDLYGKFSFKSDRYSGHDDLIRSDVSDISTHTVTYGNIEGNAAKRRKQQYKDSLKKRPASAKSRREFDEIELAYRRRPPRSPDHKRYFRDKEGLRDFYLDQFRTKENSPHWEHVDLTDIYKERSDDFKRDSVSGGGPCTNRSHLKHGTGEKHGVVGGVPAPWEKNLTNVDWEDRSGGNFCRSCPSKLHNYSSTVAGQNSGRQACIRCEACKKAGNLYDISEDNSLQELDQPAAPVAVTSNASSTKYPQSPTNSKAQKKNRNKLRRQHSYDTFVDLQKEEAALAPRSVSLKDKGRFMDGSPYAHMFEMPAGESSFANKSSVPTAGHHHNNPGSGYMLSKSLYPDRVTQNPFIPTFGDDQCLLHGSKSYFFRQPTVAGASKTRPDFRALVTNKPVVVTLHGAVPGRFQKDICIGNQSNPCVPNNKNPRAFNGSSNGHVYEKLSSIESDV
Outline: (§1)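 Xenopus laevis oocytes were injected with NR1a and NR2 subunit RNA (1:3 molar ratio, 15-30 ng total) and held in ND-96 at 17 °C for 1-5 days. Currents were recorded by two-microelectrode voltage clamp at a holding potential of […] in 116 mM NaCl, 2 mM KCl, 2 mM BaCl2, 5 mM HEPES, pH 7.4. The steady plateau response to bath-applied 10 µM L-glutamate plus 10 µM glycine was measured. Apparent Ki was obtained as IC50(obs)/(1 + [agonist]/EC50).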

[2] = biological target: Glutamate NMDA receptor; Grin1/Grin2c (Rattus norvegicus, UniProt P35439+Q00961); experiment: Inhibitory constant against (S)-glutamate and glycine evoked currents mediated by N-methyl-D-aspartate glutamate receptor NR1a/NR2C expressed in Xenopus oocytes; type: cell-based, Oocyte; outline: as §1
Sequence of Glutamate NMDA receptor; Grin1/Grin2c (Q00961 whole entry, other chains not shown): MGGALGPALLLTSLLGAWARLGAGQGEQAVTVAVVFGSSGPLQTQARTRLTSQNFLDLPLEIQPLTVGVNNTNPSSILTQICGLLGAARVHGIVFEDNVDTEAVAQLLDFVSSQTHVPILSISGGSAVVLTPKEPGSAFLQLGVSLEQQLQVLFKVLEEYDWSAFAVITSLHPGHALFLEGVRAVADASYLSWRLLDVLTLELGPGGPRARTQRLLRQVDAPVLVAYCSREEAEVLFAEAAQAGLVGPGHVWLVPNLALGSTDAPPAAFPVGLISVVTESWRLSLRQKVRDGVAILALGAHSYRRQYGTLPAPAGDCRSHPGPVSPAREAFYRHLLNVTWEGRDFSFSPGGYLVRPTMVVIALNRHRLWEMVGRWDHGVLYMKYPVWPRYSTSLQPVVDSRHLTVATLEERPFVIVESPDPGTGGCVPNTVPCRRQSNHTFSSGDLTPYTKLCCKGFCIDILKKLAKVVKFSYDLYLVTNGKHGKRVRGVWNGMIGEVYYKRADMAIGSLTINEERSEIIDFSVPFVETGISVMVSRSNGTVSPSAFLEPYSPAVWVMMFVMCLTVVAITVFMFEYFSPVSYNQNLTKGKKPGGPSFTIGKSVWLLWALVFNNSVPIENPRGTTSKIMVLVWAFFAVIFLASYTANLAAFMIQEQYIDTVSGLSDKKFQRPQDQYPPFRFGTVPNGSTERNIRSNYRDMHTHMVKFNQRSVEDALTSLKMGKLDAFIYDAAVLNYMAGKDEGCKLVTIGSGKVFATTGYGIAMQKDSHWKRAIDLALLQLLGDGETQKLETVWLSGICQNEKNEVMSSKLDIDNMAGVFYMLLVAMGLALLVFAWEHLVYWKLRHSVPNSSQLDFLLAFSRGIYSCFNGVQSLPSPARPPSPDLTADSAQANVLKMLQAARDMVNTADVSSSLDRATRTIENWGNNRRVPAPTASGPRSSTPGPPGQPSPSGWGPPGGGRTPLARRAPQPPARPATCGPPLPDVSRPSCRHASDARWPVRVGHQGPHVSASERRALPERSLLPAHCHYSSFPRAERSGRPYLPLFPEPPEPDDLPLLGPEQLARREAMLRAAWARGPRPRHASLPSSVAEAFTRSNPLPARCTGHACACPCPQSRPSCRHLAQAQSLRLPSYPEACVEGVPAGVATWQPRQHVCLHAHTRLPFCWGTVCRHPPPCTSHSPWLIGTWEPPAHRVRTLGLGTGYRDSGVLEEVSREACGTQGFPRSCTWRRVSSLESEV

[3] = Inhibitory constant against (S)-glutamate and glycine evoked currents mediated by N-methyl-D-aspartate glutamate receptor NR1a/NR2D expressed in Xenopus oocytes; type: cell-based, Rattus norvegicus; settings: oocyte
Outline: (§2)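 Xenopus laevis oocytes were injected with NR1a and NR2 subunit RNA (1:3 molar ratio, 15-30 ng total) and held in ND-96 at 17 °C for 1-5 days. The steady plateau response to bath-applied 10 µM L-glutamate plus 10 µM glycine was measured. Apparent Ki was obtained as IC50(obs)/(1 + [agonist]/EC50).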

[4] = biological target: Glutamate NMDA receptor; Grin1/Grin2a (Rattus norvegicus, UniProt P35439+Q00959); experiment: Inhibitory constant against (S)-glutamate and glycine evoked currents mediated by N-methyl-D-aspartate glutamate receptor NR1a/NR2A expressed in Xenopus oocytes; type: cell-based, Oocyte; outline: as §2
Sequence of Glutamate NMDA receptor; Grin1/Grin2a (Q00959 whole entry, other chains not shown): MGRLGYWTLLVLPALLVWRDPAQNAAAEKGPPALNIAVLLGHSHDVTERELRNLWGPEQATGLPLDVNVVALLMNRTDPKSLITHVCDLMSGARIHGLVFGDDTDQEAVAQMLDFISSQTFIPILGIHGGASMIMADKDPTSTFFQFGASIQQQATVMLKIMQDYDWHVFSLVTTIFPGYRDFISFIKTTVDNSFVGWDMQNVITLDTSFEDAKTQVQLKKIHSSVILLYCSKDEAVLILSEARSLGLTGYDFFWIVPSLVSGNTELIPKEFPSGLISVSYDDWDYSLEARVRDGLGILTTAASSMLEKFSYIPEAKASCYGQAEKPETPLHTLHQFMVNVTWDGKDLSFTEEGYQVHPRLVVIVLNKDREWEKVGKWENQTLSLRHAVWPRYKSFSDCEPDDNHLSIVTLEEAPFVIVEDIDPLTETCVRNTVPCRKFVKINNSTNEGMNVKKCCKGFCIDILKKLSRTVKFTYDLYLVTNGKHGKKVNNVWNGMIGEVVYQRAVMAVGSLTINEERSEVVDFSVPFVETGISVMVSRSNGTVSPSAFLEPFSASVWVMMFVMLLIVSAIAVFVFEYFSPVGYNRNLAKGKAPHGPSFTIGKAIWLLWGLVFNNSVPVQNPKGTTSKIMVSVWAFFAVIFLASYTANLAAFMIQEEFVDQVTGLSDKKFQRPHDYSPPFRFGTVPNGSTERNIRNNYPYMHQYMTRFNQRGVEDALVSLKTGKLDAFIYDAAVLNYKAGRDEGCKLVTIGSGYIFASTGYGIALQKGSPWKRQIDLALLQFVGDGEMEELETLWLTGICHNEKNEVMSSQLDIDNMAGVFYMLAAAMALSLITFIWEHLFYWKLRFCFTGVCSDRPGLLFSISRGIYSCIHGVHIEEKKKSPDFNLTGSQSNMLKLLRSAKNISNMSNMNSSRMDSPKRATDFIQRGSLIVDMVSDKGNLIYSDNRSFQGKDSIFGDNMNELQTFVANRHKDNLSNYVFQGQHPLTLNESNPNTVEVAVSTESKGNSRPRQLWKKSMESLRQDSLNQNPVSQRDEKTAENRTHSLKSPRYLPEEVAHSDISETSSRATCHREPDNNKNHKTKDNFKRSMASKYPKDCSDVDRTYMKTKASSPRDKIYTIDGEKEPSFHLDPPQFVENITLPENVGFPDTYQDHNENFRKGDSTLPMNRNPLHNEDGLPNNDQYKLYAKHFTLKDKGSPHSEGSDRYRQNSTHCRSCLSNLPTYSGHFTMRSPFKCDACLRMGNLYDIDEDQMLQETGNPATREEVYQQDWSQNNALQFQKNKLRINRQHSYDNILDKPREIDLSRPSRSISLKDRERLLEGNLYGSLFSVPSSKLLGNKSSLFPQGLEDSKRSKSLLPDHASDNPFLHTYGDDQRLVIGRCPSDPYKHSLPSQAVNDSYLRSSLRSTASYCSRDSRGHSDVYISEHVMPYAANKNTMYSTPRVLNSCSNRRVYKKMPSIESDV

Structure (SMILES) | Ki [1] | Ki [2] | Ki [3] | Ki [4]
N[C@H](CCCP(=O)(O)O)C(=O)O | 0.46 µM | 1.64 µM | 3.71 µM | 0.28 µM
N[C@H](CCCCCP(=O)(O)O)C(=O)O | 4.14 µM | 6.42 µM | 17.1 µM | 0.49 µM
O=C(O)[C@H]1NCCN(C(=O)c2ccc3ccc4ccccc4c3c2)[C@H]1C(=O)O | 19.3 µM | 4.22 µM | 2.78 µM | 14.2 µM
O=C(O)[C@@H]1NCCN(C(=O)c2ccc3c(ccc4ccccc43)c2)[C@H]1C(=O)O | 9.08 µM | 4.88 µM | 6.03 µM | 10.5 µM
O=C(O)[C@H]1NCCN(C(=O)c2ccccc2)[C@H]1C(=O)O | > 100 µM | > 100 µM | > 100 µM | > 100 µM
O=C(O)[C@H]1NCCN(Cc2ccc3c(ccc4ccccc43)c2)[C@H]1C(=O)O | 10.2 µM | 2.67 µM | 3.18 µM | 11.2 µM
O=C(O)[C@H]1NCCN(C(=O)c2ccc3c(ccc4cc(Br)ccc43)c2)[C@H]1C(=O)O | 0.25 µM | 0.0994 µM | 0.15 µM | 0.32 µM
O=C(O)[C@H]1NCCN(C(=O)c2ccc3c(ccc4ccccc43)c2)[C@H]1C(=O)O | 0.31 µM | 0.096 µM | 0.125 µM | 0.55 µM
O=C(O)[C@H]1NCCN(C(=O)c2ccc(-c3ccccc3)cc2)[C@H]1C(=O)O | 5.01 µM | 8.98 µM | 4.29 µM | 15.8 µM

Further lines, results first:

Ki [1] | Ki [2] | Ki [3] | Ki [4] | Structure (SMILES)
0.067 µM | 0.0116 µM | 0.037 µM | 0.0054 µM | C[C@H](NC(c1cccc2nc(O)c(O)nc12)P(=O)(O)O)c1ccc(Br)cc1 (stereo partly specified)
16.2 µM | 8.67 µM | 10.9 µM | 13.6 µM | O=C(O)[C@H]1NCCN(S(=O)(=O)c2ccc(-c3ccccc3)cc2)[C@H]1C(=O)O
22.1 µM | 8.49 µM | 12.9 µM | 42.9 µM | O=C(O)[C@H]1NCCN(C(=O)c2ccc(-c3ccccc3Br)cc2)[C@H]1C(=O)O
3.25 µM | 1.17 µM | 2.17 µM |  | O=C(O)[C@H]1NCCN(C(=O)c2ccc3c(c2)Cc2ccccc2-3)[C@H]1C(=O)O
13.4 µM | 7.38 µM | 8.02 µM | 8.78 µM | O=C(O)[C@H]1NCCN(C(=O)c2ccc(-c3ccc(F)cc3)cc2)[C@H]1C(=O)O
0.3 µM | 0.85 µM | 1.94 µM | 0.84 µM | O=C(O)[C@H]1NCCN(C(=O)/C=C/c2ccc3ccccc3c2)[C@H]1C(=O)O
18.2 µM | 3.89 µM |  |  | O=C(O)[C@H]1NCCN(C(=O)c2ccc3ccccc3c2)[C@H]1C(=O)O
0.27 µM | 0.63 µM | 1.99 µM | 0.041 µM | O=C(O)[C@H]1CN(CCCP(=O)(O)O)CCN1
0.76 µM | 0.29 µM | 0.57 µM | 1.54 µM | O=C(O)[C@H]1NCCN(C(=O)c2ccc3c(c2)CCc2ccccc2-3)[C@H]1C(=O)O
18 µM | 27 µM | 59.7 µM | 13.2 µM | O=C(O)[C@H]1NCCN(C(=O)/C=C/c2ccccc2)[C@H]1C(=O)O
9.36 µM | 4.42 µM | 6.45 µM | 7.97 µM | O=C1c2ccccc2-c2ccc(C(=O)N3CCN[C@H](C(=O)O)[C@@H]3C(=O)O)cc21
2.15 µM | 0.66 µM | 1.03 µM | 3.88 µM | O=C(O)[C@H]1NCCN(C(=O)c2ccc3c(c2)CCc2cc(Br)ccc2-3)[C@H]1C(=O)O
